Experimental data from ChEMBL document CHEMBL1141336, “Isolation and structure elucidation of kadlongilactones C-F from Kadsura longipedunculata by NMR spectroscopy and DFT computational methods” (J Nat Prod, 2007).
Where a name gives a salt, the structure may show the parent alone.

Legend:
HT-29 = test: Cytotoxicity against human HT29 cells after 72 hrs by SRB assay; assay type: functional, cell-based; conditions: HT-29, 72 h
Method in brief: (§1)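 Adherent tumour cells were seeded in 96-well plates 24 h before dosing and exposed continuously to a series of compound concentrations for 72 h. Cells were then fixed and stained with sulforhodamine B to read out cytotoxicity.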

K562 = test: Cytotoxicity against human K562 cells after 72 hrs by trypan blue exclusion method; conditions: K562, 72 h
A549 = test: Cytotoxicity against human A549 cells after 72 hrs by SRB assay; assay type: functional, cell-based; conditions: A549, 72 h; method in brief: as §1

| Structure (SMILES) | IC50 (HT-29) [µM] | IC50 (K562) [µM] | IC50 (A549) [µM] |
| --- | --- | --- | --- |
| CO[C@@H]1C[C@]2(C)[C@@H](C[C@]3(O)C=C4C=CC(=O)OC(C)(C)[C@@H]4CC[C@@H]23)C2=C1[C@H](C)[C@@H]1OC(=O)C(C)=C[C@@H]1C2 [KADLONGILACTONE C] | 2.08 | 3.61 | 1.45 |
| CC1=C[C@@H]2CC3=C([C@H](O)C[C@]4(C)[C@H]3C[C@]3(O)C=C5C=CC(=O)OC(C)(C)[C@@H]5CC[C@@H]43)[C@H](C)[C@@H]2OC1=O [KADLONGILACTONE A] | 1.44 | 3.44 | 1.24 |
| CC1=C[C@@H]2CC3=C([C@@H](O)C[C@]4(C)[C@H]3C[C@]3(O)C=C5C=CC(=O)OC(C)(C)[C@@H]5CC[C@@H]43)[C@H](C)[C@@H]2OC1=O [KADLONGILACTONE D] | 1.64 | 1.92 | 0.49 |
| CC(=O)[C@]1(N)Cc2c(O)c3c(c(O)c2[C@@H](O[C@H]2C[C@H](O)[C@H](O)CO2)C1)C(=O)c1ccccc1C3=O [AMRUBICIN HYDROCHLORIDE] | 4.36 | 1.26 | 0.82 |
| CO[C@H]1C[C@]2(C)[C@@H](C[C@]3(O)C=C4C=CC(=O)OC(C)(C)[C@@H]4CC[C@@H]23)C2=C1[C@H](C)[C@@H]1OC(=O)C(C)=C[C@@H]1C2 [KADLONGILACTONE E] | 1.32 | 3.35 | 0.88 |
